Measurements reported in ChEMBL document CHEMBL4823270, “A first-in-class anticancer dual HDAC2/FAK inhibitors bearing hydroxamates/benzamides capped by pyridinyl-1,2,4-triazoles” (Eur J Med Chem, 2021).

How the values were obtained:
Histone deacetylase 1 = Histone deacetylase 1 (Homo sapiens, UniProt Q13547); assay: Inhibition of human full-length recombinant HDAC1 preincubated for 5 mins followed by HDAC substrate addition and further incubated for 45 mins by fluorescence microplate reader assay
[1] = molecular target: T1, Protein deacetylase HDAC6 (Homo sapiens, UniProt Q9UBN7); assay: Inhibition of human full-length recombinant HDAC6 preincubated for 5 mins followed by HDAC substrate addition and further incubated for 45 mins by fluorescence microplate reader assay
T1 sequence (Q9UBN7 whole entry): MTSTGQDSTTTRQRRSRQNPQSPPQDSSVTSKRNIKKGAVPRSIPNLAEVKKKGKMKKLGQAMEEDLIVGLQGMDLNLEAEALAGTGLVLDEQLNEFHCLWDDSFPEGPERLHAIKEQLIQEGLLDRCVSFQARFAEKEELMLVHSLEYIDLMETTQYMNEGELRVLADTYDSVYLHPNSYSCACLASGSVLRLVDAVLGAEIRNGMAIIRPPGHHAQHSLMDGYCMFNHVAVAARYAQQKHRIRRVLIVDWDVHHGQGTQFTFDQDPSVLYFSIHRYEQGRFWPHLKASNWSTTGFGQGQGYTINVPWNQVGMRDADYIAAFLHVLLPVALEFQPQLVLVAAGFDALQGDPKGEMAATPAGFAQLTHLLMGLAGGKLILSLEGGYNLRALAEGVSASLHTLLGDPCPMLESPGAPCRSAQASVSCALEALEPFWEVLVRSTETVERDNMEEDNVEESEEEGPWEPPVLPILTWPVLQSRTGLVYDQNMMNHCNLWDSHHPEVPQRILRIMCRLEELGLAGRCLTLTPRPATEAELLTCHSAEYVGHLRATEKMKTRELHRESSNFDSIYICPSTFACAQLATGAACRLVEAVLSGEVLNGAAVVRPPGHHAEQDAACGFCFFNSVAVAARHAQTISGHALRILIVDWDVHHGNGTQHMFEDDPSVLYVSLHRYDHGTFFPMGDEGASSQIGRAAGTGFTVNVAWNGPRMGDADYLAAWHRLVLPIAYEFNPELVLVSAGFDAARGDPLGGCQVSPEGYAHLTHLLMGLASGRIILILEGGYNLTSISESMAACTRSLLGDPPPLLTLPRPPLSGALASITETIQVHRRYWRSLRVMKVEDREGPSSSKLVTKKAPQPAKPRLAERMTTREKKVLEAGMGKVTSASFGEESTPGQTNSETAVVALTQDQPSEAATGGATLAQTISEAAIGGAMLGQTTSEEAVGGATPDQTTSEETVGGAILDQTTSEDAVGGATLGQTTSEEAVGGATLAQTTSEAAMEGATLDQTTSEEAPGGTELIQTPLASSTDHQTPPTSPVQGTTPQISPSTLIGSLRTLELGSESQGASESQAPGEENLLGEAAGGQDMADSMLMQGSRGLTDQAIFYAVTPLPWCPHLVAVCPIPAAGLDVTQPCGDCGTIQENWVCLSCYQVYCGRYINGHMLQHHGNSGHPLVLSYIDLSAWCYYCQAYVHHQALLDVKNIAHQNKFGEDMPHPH

CAKI-1 [2] = assay: Growth inhibition of human CAKI-1 cells at 10 uM incubated for 24 hrs by MTT assay relative to control; type: functional; conditions: read-out: GI
In short: (§1)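 Cells seeded at 1 × 10^4 per well, cultured overnight, then exposed to 10 μM compound or DMSO (negative control) for 24 h. After a PBS wash, MTT (2 mg/ml) was added for 4 h at 37°C and formazan dissolved in DMSO. OD read at 570 nm. Growth inhibition = 1 − (OD treated/OD control); at least three independent experiments.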

A498 [3] = assay: Growth inhibition of human A498 cells at 10 uM incubated for 24 hrs by MTT assay relative to control; type: functional; conditions: read-out: GI; in short: as §1
Histone deacetylase 2 = Histone deacetylase 2 (Homo sapiens, UniProt Q92769); assay: Inhibition of human full-length recombinant HDAC2 preincubated for 5 mins followed by HDAC substrate addition and further incubated for 45 mins by fluorescence microplate reader assay
Focal adhesion kinase 1 = Focal adhesion kinase 1 (Homo sapiens, UniProt Q05397); assay: Inhibition of FAK (unknown origin) by FRET-based Z'-Lyte assay
In short: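 Recombinant FAK kinase activity measured with the FRET-based Z'-LYTE format; the same platform was used for a kinase panel (FAK, FLT, FRK, IGF-1R, BTK). IC50 values determined.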

HCT-116 = assay: Growth inhibition of human HCT-116 cells at 10 uM incubated for 24 hrs by MTT assay relative to control; type: functional; conditions: read-out: GI; in short: as §1
KG-1 = assay: Growth inhibition of human KG-1 cells at 10 uM incubated for 24 hrs by MTT assay relative to control; type: functional; conditions: KG-1, 24 h; in short: as §1
Histone deacetylase 3 = Histone deacetylase 3 (Homo sapiens, UniProt O15379); assay: Inhibition of human full-length recombinant HDAC3 preincubated for 5 mins followed by HDAC substrate addition and further incubated for 45 mins by fluorescence microplate reader assay
CAKI-1 [4] = assay: Antiproliferative activity against human CAKI-1 cells assessed as cell growth inhibition incubated for 24 hrs by MTT assay; type: functional, cell-based; conditions: CAKI-1, 24 h
A498 [5] = assay: Antiproliferative activity against human A498 cells assessed as cell growth inhibition incubated for 24 hrs by MTT assay; type: functional, cell-based; conditions: A498, 24 h
HT-29 = assay: Growth inhibition of human HT-29 cells at 10 uM incubated for 24 hrs by MTT assay relative to control; type: functional; conditions: read-out: GI; in short: as §1
K562 = assay: Growth inhibition of human K562 cells at 10 uM incubated for 24 hrs by MTT assay relative to control; type: functional; conditions: read-out: GI; in short: as §1
Histone deacetylase 8 = molecular target: T2, Histone deacetylase 8 (Homo sapiens, UniProt Q9BY41); assay: Inhibition of human full-length recombinant C-terminal His-tagged HDAC8 expressed in baculovirus infected Sf9 insect cells preincubated for 5 mins followed by HDAC substrate addition and further incubated for 45 mins by fluorescence microplate reader assay
T2 sequence (Q9BY41 whole entry): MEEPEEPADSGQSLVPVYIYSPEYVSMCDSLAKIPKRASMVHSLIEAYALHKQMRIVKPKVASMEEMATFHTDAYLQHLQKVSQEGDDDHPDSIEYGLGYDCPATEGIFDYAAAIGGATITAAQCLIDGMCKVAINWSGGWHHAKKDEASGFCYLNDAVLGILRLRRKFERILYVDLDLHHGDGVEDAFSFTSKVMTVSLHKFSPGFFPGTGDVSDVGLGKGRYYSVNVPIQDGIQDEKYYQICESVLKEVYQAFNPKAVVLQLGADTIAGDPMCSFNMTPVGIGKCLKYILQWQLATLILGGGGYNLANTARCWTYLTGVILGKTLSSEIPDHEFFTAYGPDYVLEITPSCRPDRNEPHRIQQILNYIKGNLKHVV

Sequence of Histone deacetylase 2 (Q92769 whole entry): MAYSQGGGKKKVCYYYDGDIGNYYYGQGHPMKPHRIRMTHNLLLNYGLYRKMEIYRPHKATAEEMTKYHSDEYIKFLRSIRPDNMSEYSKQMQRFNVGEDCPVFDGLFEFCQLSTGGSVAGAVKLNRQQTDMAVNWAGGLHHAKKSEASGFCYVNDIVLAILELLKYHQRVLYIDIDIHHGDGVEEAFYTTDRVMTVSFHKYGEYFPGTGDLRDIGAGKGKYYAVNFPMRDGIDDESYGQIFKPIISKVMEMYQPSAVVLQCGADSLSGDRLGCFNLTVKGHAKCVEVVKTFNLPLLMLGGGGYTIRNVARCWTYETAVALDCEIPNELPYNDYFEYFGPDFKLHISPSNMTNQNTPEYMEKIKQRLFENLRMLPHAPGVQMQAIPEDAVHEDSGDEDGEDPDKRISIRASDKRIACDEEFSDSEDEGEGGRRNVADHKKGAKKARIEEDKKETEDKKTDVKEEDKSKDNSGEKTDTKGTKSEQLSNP
Sequence of Histone deacetylase 3 (O15379 whole entry): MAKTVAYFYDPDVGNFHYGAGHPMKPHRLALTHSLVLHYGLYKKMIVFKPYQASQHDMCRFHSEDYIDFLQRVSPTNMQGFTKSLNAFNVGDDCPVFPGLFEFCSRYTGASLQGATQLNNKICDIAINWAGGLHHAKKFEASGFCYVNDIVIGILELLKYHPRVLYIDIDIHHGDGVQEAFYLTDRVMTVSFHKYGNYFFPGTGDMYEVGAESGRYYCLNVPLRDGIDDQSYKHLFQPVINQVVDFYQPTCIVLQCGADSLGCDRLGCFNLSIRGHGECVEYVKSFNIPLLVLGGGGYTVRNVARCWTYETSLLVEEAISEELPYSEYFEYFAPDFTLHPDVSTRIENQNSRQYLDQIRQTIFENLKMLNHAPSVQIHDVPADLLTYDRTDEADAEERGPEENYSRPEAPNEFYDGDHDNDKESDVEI
Sequence of Histone deacetylase 1 (Q13547 whole entry): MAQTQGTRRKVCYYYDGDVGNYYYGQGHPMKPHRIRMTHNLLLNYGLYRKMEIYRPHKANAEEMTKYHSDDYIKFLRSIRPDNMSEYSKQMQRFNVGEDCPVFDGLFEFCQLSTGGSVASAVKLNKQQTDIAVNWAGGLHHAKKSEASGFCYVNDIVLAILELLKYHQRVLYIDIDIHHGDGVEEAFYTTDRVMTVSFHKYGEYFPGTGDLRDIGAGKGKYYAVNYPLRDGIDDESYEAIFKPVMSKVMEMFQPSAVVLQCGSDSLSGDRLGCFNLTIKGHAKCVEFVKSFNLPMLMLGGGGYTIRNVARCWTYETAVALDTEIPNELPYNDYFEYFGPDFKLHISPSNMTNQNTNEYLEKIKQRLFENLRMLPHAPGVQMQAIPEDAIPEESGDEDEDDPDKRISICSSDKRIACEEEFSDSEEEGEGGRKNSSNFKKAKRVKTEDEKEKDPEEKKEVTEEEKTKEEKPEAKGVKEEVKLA
Sequence of Focal adhesion kinase 1 (Q05397 whole entry): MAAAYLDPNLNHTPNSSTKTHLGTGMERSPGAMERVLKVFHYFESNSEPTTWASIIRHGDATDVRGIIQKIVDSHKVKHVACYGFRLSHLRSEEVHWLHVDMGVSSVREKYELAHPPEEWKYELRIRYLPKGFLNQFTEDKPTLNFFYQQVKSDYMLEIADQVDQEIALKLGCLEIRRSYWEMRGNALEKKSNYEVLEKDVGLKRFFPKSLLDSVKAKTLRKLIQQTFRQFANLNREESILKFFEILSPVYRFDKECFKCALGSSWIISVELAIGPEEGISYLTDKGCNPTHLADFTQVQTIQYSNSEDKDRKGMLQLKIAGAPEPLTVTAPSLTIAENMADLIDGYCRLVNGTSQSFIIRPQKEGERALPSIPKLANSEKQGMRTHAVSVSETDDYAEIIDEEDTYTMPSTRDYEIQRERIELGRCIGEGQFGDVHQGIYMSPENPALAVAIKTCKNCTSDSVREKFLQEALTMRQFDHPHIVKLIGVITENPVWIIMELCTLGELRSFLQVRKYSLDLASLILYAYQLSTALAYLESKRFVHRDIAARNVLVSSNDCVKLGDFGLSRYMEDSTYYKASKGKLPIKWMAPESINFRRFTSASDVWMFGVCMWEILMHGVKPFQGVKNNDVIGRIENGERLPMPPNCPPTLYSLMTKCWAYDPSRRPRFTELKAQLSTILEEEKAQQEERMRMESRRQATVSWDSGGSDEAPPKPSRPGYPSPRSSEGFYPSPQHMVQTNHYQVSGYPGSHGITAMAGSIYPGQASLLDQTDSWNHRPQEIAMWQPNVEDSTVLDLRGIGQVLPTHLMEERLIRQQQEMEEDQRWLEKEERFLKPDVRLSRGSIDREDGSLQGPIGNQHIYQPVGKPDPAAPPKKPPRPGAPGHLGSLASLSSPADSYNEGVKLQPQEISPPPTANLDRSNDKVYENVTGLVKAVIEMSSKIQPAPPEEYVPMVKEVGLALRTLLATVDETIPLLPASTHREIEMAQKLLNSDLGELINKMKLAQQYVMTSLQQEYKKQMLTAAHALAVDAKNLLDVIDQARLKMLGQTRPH

Structure (SMILES)	IC50 (Histone deacetylase 1) [µM]	IC50 [1] [µM]	inhibition of growth at 10 µM (CAKI-1 [2]) [%]	inhibition of growth at 10 µM (A498 [3]) [%]	IC50 (Histone deacetylase 2) [µM]	IC50 (Focal adhesion kinase 1) [nM]	inhibition of growth at 10 µM (HCT-116) [%]	inhibition in vitro at 10 µM (KG-1) [%]	IC50 (Histone deacetylase 3) [µM]	IC50 (CAKI-1 [4]) [µM]	IC50 (A498 [5]) [µM]	inhibition of growth at 10 µM (HT-29) [%]	inhibition of growth at 10 µM (K562) [%]	IC50 (Histone deacetylase 8) [µM]
Nc1ccccc1NC(=O)CCCCCSc1nnc(-c2ccncc2)n1-c1ccccc1	256	159	1.65	4.67	38.7	312	24.5	34.9	> 300	215	342	9.64	15.1	> 300
O=C(CCCCCSc1nnc(-c2ccncc2)n1-c1ccccc1)NO	> 300	246		4.36	32.4	425	3.56	11.2	> 300	92.4	174	1.09	8.34	> 300
CNC(=O)c1ccccc1Nc1nc(Nc2ccc(N3CCOCC3)cc2OC)ncc1Cl										1.05	0.81			
CCn1c(SCc2ccc(C(=O)NO)cc2)nnc1-c1ccncc1	> 300	> 300	9.34	1.67	30.4	254	1.03	7.12	174	322	203	8.34	14.3	> 300
O=C(NO)c1ccc(CSc2nnc(-c3ccncc3)n2-c2ccccc2)cc1	15	6.93	61.9	56.9	9.76	22.4	29.3	50.9	18	7.13	8.76	42.7	39.1	12.8
Cn1c(SCCCCCC(=O)Nc2ccccc2N)nnc1-c1ccncc1	40.2	14.2	50.8	45.3	14.4	57.1	54.4	63.1	84.1	9.87	13.4	71.4	44.9	7.28
C=CCn1c(SCc2ccc(C(=O)Nc3ccccc3N)cc2)nnc1-c1ccncc1	11.8	9.96	94.8	97.1	1.28	15.6	80.5	87.5	42.1	1.6	1.42	70.7	90.1	22.5
Cn1c(SCc2ccc(C(=O)NO)cc2)nnc1-c1ccncc1	14.2	14.4	48.2	31.8	4.35	64.3		72.1	56.4	11	20.9	54	16	29.8
CCn1c(SCCCCCC(=O)Nc2ccccc2N)nnc1-c1ccncc1	> 300	> 300	8.91	22.3	27.1	141	6.35	3.64	> 300	98.3	77.6	18.6	10.4	198
CCn1c(SCc2ccc(C(=O)Nc3ccccc3N)cc2)nnc1-c1ccncc1	> 300	> 300	12.1	1.18	40.1	112	1.85	5.91	> 300	80.7	124	1.22	8.67	> 300
C=CCn1c(SCc2ccc(C(=O)NO)cc2)nnc1-c1ccncc1	19.6	9.86	50.2	44.9	11.2	46.1	44.1	62	20.7	9.56	13.2	25.3	36.1	28.4
C=CCn1c(SCCCCCC(=O)NO)nnc1-c1ccncc1	> 300	288	8.62	11.1	11.7	189	2.07	5.91	222	89.4	76.4	41.3	16.1	11.1
CCn1c(SCCCCCC(=O)O)nnc1-c1ccncc1	184	> 300	1.06	4.13	26.4	76.2	2.15	7.34	156		125	9.34	1.58	> 300
CCCC(CCC)C(=O)O [VALPROIC ACID]	84.2	215								2830	2140			
